Calls of active or inactive are those of the source. The rule behind the calls is not given here.
Experiments:
[1] = tested on: HL-60; assay: Growth inhibition of human HL60 cells at 2.5 uM after 48 hrs by MTT assay relative to control; format: functional; conditions: for inhibition of growth at 2.5 µM: HL-60, 48 h, read-out: GI
[2] = tested on: HL-60; assay: Growth inhibition of human HL60 cells at 5 uM after 48 hrs by MTT assay relative to control; format: functional; conditions: for inhibition of growth at 5 µM: HL-60, 48 h, read-out: GI
[3] = tested on: HL-60; assay: Growth inhibition of human HL60 cells at 0.63 uM after 48 hrs by MTT assay relative to control; format: functional; conditions: for inhibition of growth at 0.63 µM: HL-60, 48 h, read-out: GI
[4] = tested on: HL-60; assay: Growth inhibition of human HL60 cells after 48 hrs by MTT assay; format: functional, cell-based; conditions: HL-60, 48 h
Method in brief: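 HL-60 human promyelocytic leukemia cells; proliferation inhibition of the cells measured and reported as IC50; values are mean ± SE of at least three independent experiments.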

[5] = tested on: HL-60; assay: Growth inhibition of human HL60 cells at 20 uM after 48 hrs by MTT assay relative to control; format: functional; conditions: for inhibition of growth at 20 µM: HL-60, 48 h, read-out: GI
[6] = tested on: HL-60; assay: Growth inhibition of human HL60 cells at 40 uM after 48 hrs by MTT assay relative to control; format: functional; conditions: for inhibition of growth at 40 µM: HL-60, 48 h, read-out: GI
[7] = tested on: HL-60; assay: Growth inhibition of human HL60 cells at 10 uM after 48 hrs by MTT assay relative to control; format: functional; conditions: for inhibition of growth at 10 µM: HL-60, 48 h, read-out: GI
[8] = tested on: HL-60; assay: Growth inhibition of human HL60 cells at 1.25 uM after 48 hrs by MTT assay relative to control; format: functional; conditions: for inhibition of growth at 1.25 µM: HL-60, 48 h, read-out: GI

Structure (SMILES) | growth inhibition (GI) [1] | growth inhibition (GI) [2] | growth inhibition (GI) [3] | IC50 [4] | inhibition of growth at 20 µM [5] | inhibition of growth at 40 µM [6] | growth inhibition (GI) [7] | growth inhibition (GI) [8] | inhibition of growth at 2.5 µM [1] | inhibition of growth at 5 µM [2] | inhibition of growth at 0.63 µM [3] | inhibition of growth at 10 µM [7] | inhibition of growth at 1.25 µM [8] | growth inhibition (GI) [5] | growth inhibition (GI) [6]
C[C@H]1[C@H](C)CC[C@]2(C(=O)O)CC[C@]3(C)C(=CC[C@@H]4[C@@]5(C)Cc6sc(N)nc6C(C)(C)[C@@H]5CC[C@]43C)[C@H]12 | inactive | inactive | inactive | 40 µM | 12.9% | 59.2% | inactive | inactive |  |  |  |  |  |  | 
C[C@H]1[C@H](C)CC[C@]2(C(=O)N(CCO)CCO)CC[C@]3(C)C(=CC[C@@H]4[C@@]5(C)CCC(=O)C(C)(C)[C@@H]5CC[C@]43C)[C@H]12 |  |  |  | 7.04 µM | 86.5% | 92.7% |  |  | 12.4% | 26.7% | 9.32% | 53.7% | 8.43% |  | 
CC(=O)NN/C=C1/C[C@]2(C)[C@H]3CC=C4[C@@H]5[C@@H](C)[C@H](C)CC[C@]5(C(=O)O)CC[C@@]4(C)[C@]3(C)CC[C@H]2C(C)(C)C1=O |  |  |  | 5.64 µM | 69.7% | 93.1% |  |  | 28.8% | 41.7% | 9.96% | 61.7% | 20.7% |  | 
C[C@H]1[C@H](C)CC[C@]2(C(=O)N3CCNCC3)CC[C@]3(C)C(=CC[C@@H]4[C@@]5(C)CCC(=O)C(C)(C)[C@@H]5CC[C@]43C)[C@H]12 |  |  |  | 2.64 µM | 92.5% | 94.8% |  |  | 43.7% | 82.2% | 10.6% | 92.7% | 22.5% |  | 
C[C@H]1[C@H](C)CC[C@]2(C(=O)O)CC[C@]3(C)C(=CC[C@@H]4[C@@]5(C)CCC(=O)C(C)(C)[C@@H]5CC[C@]43C)[C@H]12 [URSONIC ACID] | inactive | inactive | inactive | > 40 µM |  |  | inactive | inactive |  |  |  |  |  | inactive | inactive
COc1cccc2c1C(=O)c1c(O)c3c(c(O)c1C2=O)C[C@@](O)(C(=O)CO)C[C@@H]3O[C@H]1C[C@H](N)[C@H](O)[C@H](C)O1 [DOXORUBICIN] |  |  |  | < 0.63 µM | > 99% | > 99% |  |  | 85.6% | 95.4% | 80.8% | > 99% | 82.5% |  | 
C[C@H]1[C@H](C)CC[C@]2(C(=O)O)CC[C@]3(C)C(=CC[C@@H]4[C@@]5(C)C/C(=C/O)C(=O)C(C)(C)[C@@H]5CC[C@]43C)[C@H]12 |  |  |  | 5.44 µM | 72.4% | 89.8% |  |  | 33.9% | 50.3% | 9.03% | 67% | 18.5% |  | 
C[C@H]1[C@H](C)CC[C@]2(C(=O)N(CCO)CCO)CC[C@]3(C)C(=CC[C@@H]4[C@@]5(C)Cc6cn[nH]c6C(C)(C)[C@@H]5CC[C@]43C)[C@H]12 |  |  |  | 5.21 µM | 94% | 93.6% |  |  | 19.3% | 64.8% | 3.54% | 86.8% | 2.47% |  | 
C=CCNc1nc2c(s1)C[C@]1(C)[C@H]3CC=C4[C@@H]5[C@@H](C)[C@H](C)CC[C@]5(C(=O)O)CC[C@@]4(C)[C@]3(C)CC[C@H]1C2(C)C |  |  | inactive | > 40 µM | 34.7% | 49.8% |  |  | 4.73% | 13.4% |  | 20.3% | 0.33% |  | 
